From ChEMBL document CHEMBL3352378, “Novel carbazole inhibits phospho-STAT3 through induction of protein-tyrosine phosphatase PTPN6” (J Med Chem, 2014)
Calls of active or inactive are those of the source. No cut-off for these calls is given here.

Tests used:
[1] = target: Signal transducer and activator of transcription 3 (Homo sapiens) (UniProt P40763); assay: Inhibition of STAT3C-mediated transcription in human Hs578T cells at 1 uM after 24 hrs by luciferase reporter gene assay; type: cell-based; conditions: Hs-578T
Procedure, shortened: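 HS578T cells co-transfected with a constitutively active STAT3 (STAT3C) expression vector and the APRE-Luc reporter. Treated at 1 μM for 24 h, with JAK2 inhibitor AZD1480 for comparison. Luciferase measured; mean ± SD of triplicates.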

[2] = target: Signal transducer and activator of transcription 3 (Homo sapiens) (UniProt P40763); assay: Inhibition of STAT3 in human Hs578T cells assessed as reduction of STAT3 phosphorylation at Y705 after 24 hrs by Western blotting analysis; type: cell-based; conditions: Hs-578T
Procedure, shortened: (§1)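 HS578T and SUM149PT cells given increasing concentrations for 24 h. Lysates immunoblotted with the indicated antibodies, β-actin as loading control.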

[3] = target: Signal transducer and activator of transcription 3 (Homo sapiens) (UniProt P40763); assay: Inhibition of STAT3 in human Hs578T cells assessed as reduction of IL-6 induced STAT3 phosphorylation at Y705 incubated for 2 hrs prior to IL-6 challenge measured after 30 mins by Western blotting analysis; type: cell-based; conditions: Hs-578T
Procedure, shortened: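 Cells pretreated with compound for 2 h, then stimulated with IL-6 at 5 ng/mL for 30 min. Lysates immunoblotted for phospho-STAT3 (Y705), with β-actin as loading control.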

SUM149PT [4] = assay: Induction of PTPN6 mRNA expression in human SUM149PT cells after 24 hrs by RT-PCR analysis; type: functional, cell-based
Procedure, shortened: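 HS578T and SUM149PT cells given increasing concentrations for 24 h. PTPN6 mRNA measured by RT-PCR, with GAPDH as loading control.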

[5] = Drug uptake in human MDA-MB-231 cell nucleus at 10 uM after 1 hr by two-photon confocal microscopy; type: ADME, cell-based; conditions: mda-mb-231, 1 h
Procedure, shortened: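 MDA-MB-231 cells grown overnight on fibronectin/[…]-coated slides, then given 10 μM compound or DMSO for 1 h. Cells washed with PBS and fixed in 4% formaldehyde. Two-photon excitation at 725 nm, emission collected through a 500–550 nm filter.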

BT-549 = assay: Cytotoxicity against human BT549 cells after 72 hrs by MTT assay; type: functional, cell-based
Procedure, shortened: (§2)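 Cells exposed to increasing concentrations for about 72 h, and viability read by MTT. EC50 fitted with CompuSyn. Two independent experiments, each in triplicate, mean ± SEM. Compound stocks 10 mM in DMSO.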

MDA-MB-231 = assay: Cytotoxicity against human MDA-MB-231 cells after 72 hrs by MTT assay; type: functional, cell-based; procedure, shortened: as §2
SUM149PT [6] = assay: Antitumor activity against human SUM149 cells xenografted in athymic Balb/c nude mouse assessed as reduction in pSTAT3 level at 30 mg/kg, ip administered every other day for 5 days measured on day 5 by Western blotting analysis; type: functional, organism-based; design: dose 30 mg/kg
Procedure, shortened: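 SUM149 subcutaneous xenografts in nude mice (n = 5), dosed ip every other day in Cremophore/PEG400/PBS vehicle. Tumors taken on day 5 were immunoblotted for PTPN6, STAT3 and pSTAT3, with GAPDH as control. PTPN6 quantified by densitometry with a one-tailed t test.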

[7] = target: Signal transducer and activator of transcription 3 (Homo sapiens) (UniProt P40763); assay: Inhibition of STAT3 in human SUM149PT cells assessed as reduction of cyclin D1 level at 0.3 to 3 uM after 24 hrs by Western blotting analysis; type: cell-based; procedure, shortened: as §1
[8] = target: Signal transducer and activator of transcription 3 (Homo sapiens) (UniProt P40763); assay: Inhibition of STAT3 in human Hs578T cells assessed as reduction of cyclin D1 mRNA expression at 0.3 to 1 uM after 24 hrs by RT-PCR analysis; type: cell-based; conditions: Hs-578T
Procedure, shortened: (§3)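 HS578T and SUM149PT cells treated for 24 h with increasing concentrations. Transcripts measured by RT-PCR, normalized to GAPDH as loading control.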

Hs-578T [9] = assay: Induction of PTPN6 protein expression in human Hs578T cells transfected with control-siRNA after 24 hrs by Western blotting analysis; type: functional, cell-based
Procedure, shortened: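 HS578T cells transfected with 100 nM control or PTPN6 siRNA using Lipofectamine 2000 in serum-free medium. Medium with 20% FBS added after 4 h, and cells kept 3 days. Then treated with DMSO or compound for 24 h. PTPN6 and phospho-STAT3 immunoblotted and quantified by ImageJ densitometry.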

Hs-578T [10] = assay: Cytotoxicity against human Hs578T cells after 72 hrs by MTT assay; type: functional, cell-based; procedure, shortened: as §2
[11] = target: Signal transducer and activator of transcription 3 (Homo sapiens) (UniProt P40763); assay: Inhibition of STAT3 in human SUM149PT cells assessed as reduction of survivin mRNA expression at 0.3 to 1 uM after 24 hrs by RT-PCR analysis; type: cell-based; procedure, shortened: as §3
SUM1315MO2 = assay: Cytotoxicity against human SUM1315MO2 cells after 72 hrs by MTT assay; type: functional, cell-based; procedure, shortened: as §2
MDA-MB-468 = assay: Cytotoxicity against human MDA-MB-468 cells after 72 hrs by MTT assay; type: functional, cell-based; procedure, shortened: as §2
MDA-MB-436 = assay: Cytotoxicity against human MDA-MB-436 cells after 72 hrs by MTT assay; type: functional, cell-based; procedure, shortened: as §2
A-431 = assay: Cytotoxicity against human A431 cells after 72 hrs by MTT assay; type: functional; conditions: A-431, 72 h; procedure, shortened: as §2
A549 [12] = assay: Antitumor activity against human A549 cells xenografted in athymic Balb/c nude mouse at 10 mg/kg, ip administered every other day for 27 days measured on day 5; type: functional; conditions: route intraperitoneal, read-out: TGI
Procedure, shortened: (§4)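 Male and female athymic nude mice (18–22 g) implanted subcutaneously in the right auxiliary region with 3×10^6 A549 cells. Mice were randomized into groups of five 3 days after implantation, and dosing started at about 50 mm³ tumor. Working solution 1 mg/mL in 10% Cremophore/3% PEG400/87% PBS; ip every other day, vehicle control. Caliper volume L×w×w/2, mean ± SEM, n = 5.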

[13] = target: Signal transducer and activator of transcription 3 (Homo sapiens) (UniProt P40763); assay: Inhibition of STAT3 in human Hs578T cells assessed as reduction of cyclin D1 level at 0.3 to 3 uM after 24 hrs by Western blotting analysis; type: cell-based; conditions: Hs-578T; procedure, shortened: as §1
A549 [14] = assay: Antitumor activity against human A549 cells xenografted in athymic Balb/c nude mouse at 10 mg/kg, ip administered every other day for 27 days measured up to day 27; type: functional; conditions: 648 h, route intraperitoneal, read-out: TGI; procedure, shortened: as §4
[15] = target: Signal transducer and activator of transcription 3 (Homo sapiens) (UniProt P40763); assay: Inhibition of STAT3 in human SUM149PT cells assessed as reduction of STAT3 phosphorylation at Y705 after 24 hrs by Western blotting analysis; type: cell-based; procedure, shortened: as §1

Sequence of Signal transducer and activator of transcription 3 (Homo sapiens) (P40763 whole entry): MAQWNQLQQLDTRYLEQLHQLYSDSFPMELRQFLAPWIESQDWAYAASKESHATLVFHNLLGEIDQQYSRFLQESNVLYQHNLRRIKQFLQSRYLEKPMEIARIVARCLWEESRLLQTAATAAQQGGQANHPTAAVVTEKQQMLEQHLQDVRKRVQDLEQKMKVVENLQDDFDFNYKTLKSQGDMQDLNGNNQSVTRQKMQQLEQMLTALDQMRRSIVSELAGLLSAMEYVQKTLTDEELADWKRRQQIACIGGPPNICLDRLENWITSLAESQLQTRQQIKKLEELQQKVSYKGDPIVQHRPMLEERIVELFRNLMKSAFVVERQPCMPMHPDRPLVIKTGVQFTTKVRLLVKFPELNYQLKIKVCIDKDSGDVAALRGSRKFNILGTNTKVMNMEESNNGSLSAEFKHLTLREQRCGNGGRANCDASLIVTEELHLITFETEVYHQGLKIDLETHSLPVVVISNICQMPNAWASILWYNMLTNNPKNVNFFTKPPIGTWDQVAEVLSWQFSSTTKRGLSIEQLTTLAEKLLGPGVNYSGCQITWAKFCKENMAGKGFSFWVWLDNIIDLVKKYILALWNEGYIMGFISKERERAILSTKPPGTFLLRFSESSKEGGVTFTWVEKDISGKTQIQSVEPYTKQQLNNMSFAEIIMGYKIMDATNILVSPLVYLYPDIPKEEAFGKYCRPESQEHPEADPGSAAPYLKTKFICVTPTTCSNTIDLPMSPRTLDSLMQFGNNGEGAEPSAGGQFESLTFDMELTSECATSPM

Cc1c(OS(=O)(=O)c2cccc3c(N(C)C)cccc23)ccc2c1[nH]c1cc(O)ccc12
inhibition [1]: Active | inhibition [2]: Dose-dependent effect | inhibition [3]: Dose-dependent effect | Activity (SUM149PT [4]): Dose-dependent effect | Drug uptake [5]: Not Active | Activity (BT-549): Active | Activity (MDA-MB-231): Active | Activity (SUM149PT [6]): Active | inhibition [7]: Active | inhibition [8]: Active | Activity (Hs-578T [9]): Active | Activity (Hs-578T [10]): Active | inhibition [11]: Active | Activity (SUM1315MO2): Active | Activity (MDA-MB-468): Active | Activity (MDA-MB-436): Active | GI50 (A-431): 160 nM | inhibition in vivo at 10 mg/kg (A549 [12]): 68.7% | inhibition [13]: Active | inhibition in vivo at 10 mg/kg (A549 [14]): 54.9% | inhibition [15]: Dose-dependent effect
